# Insulin prom act: TRM-6 insulin promoter activation | hit rate 0.81% among 130,000 | activation, % at 2 µM | TRM-6 cells (human fetal islet line), insulin promoter eGFP reporter, imaging; plate-scaled: unstimulated 0, stimulated control 100;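 active means activation at 2 µM above a set limit, confirmed on inspection of the cell images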;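 further: share of cells whose green reporter signal exceeds an intensity cutoff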
#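 test system = TRM-6 insulin promoter–eGFP reporter cells | benchmarks = stimulated versus unstimulated wells as plate controls | read-out basis = percent cells above green-intensity threshold, converted to percent activation versus plate controls | detection = fixed-cell fluorescence microscopy, eGFP plus Hoechst | incubation = tamoxifen pre-incubation 15 h overnight, then compound exposure 48 h at 37 °C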
# * hit, by the source's call; [ ] = dose if it differs, or a comment. This is one part of a sample in which hits are shown more often than they occur.
SMILES,Insulin prom act
Cc1cc(N)nc2nc(C(F)(F)F)nn12,800.0*
CCCCCCNCc1c(F)cccc1Cl,-8.6
CCOC(=O)c1ccc(NC(=O)CSc2ccc(-c3ccncc3)nn2)cc1,8.3
Cc1ccc(C2C(C#N)=C(N)SC(N)=C2C#N)c(C)c1,-3.8
CS(=O)(=O)N(CC(=O)NC1CCCC1)Cc1ccc(Cl)cc1,-3.3
CCn1c(Cc2cccc3ccccc23)nnc1SCC(=O)Nc1nccs1,-5.6
Cc1ccccc1CC1(CO)CCCN(C(=O)c2ccc3ncccc3c2)C1 (stereo unspecified),227.8*
CCOC(=O)c1oc2cccc(OC(C)=O)c2c1C,285.7
CN(C)S(=O)(=O)c1ccc(N2CCCC2)c(C(=O)NCC2CCCCC2)c1,-70.6
CCOC(=O)C1CCN(CC(=O)N(CC(C)C)c2c(N)n(CC(C)C)c(=O)[nH]c2=O)CC1,-3.7
CCCS(=O)c1nc(C)cc(C)c1S(C)(=O)=O (stereo unspecified),177.8
CC(=O)Nc1ccc(C(=O)Nc2ccc(S(=O)(=O)NCC3CCCO3)cc2)cc1 (stereo unspecified),-6.1
O=C(Nc1cc(S(=O)(=O)N2CCCC2)ccc1OCC(F)(F)F)c1ccc(F)cc1,-6.7
CC(=O)c1cc(-c2ccccc2)n(CCC(=O)NC(C)(C)C)c1C,8.3
OCCN(Cc1ccccc1)CC1CC2C=CC1C2 (stereo unspecified),8.1
COc1ccc(/C=N/NC(=O)CN2CCSCC2)cc1C,2.6
CCOC(Cn1cc(C)c(=O)[nH]c1=O)OCC,8.3
CCCCNS(=O)(=O)c1ccc(NS(=O)(=O)c2c(C)cc(C)cc2C)cc1,-2.9
Cc1ccc(NC(=O)CSCC#N)cc1,82.8*
COC(=O)C1=C(CSc2nc3ccccc3s2)NC(=O)NC1c1ccc(F)cc1 (stereo unspecified),0.0
Cc1nc2ccccc2c(=O)n1CC(=O)N1CCOCC1,-7.1
Cc1ccc2nc(SCC(=O)NNC(=O)c3ccccc3)[nH]c2c1,0.0
CC(=Nc1ccccc1C)C1=C(O)CSC1=O,4.3
CC(C)Cn1c(N)c(C(=O)CSc2ccc3c(c2)OCCO3)c(=O)n(C)c1=O,167.7*
C=CCn1c(COc2cccc3ccc(C)nc23)nnc1SCC(=O)O,450.0*
SMILES,Insulin prom act
CCOC(=O)c1c(NC(=O)CN2CCN(C(=O)c3ccco3)CC2)sc2c1CCCC2,318.8
CN(C)C(=O)N1CCCC(C(=O)NCc2ccccc2Cl)C1 (stereo unspecified),-7.7
CC(Oc1ccccc1)C(=O)Nc1ccc(C(N)=O)cc1 (stereo unspecified),174.2*
Cc1cc(C(=O)C(=O)O)c(C)n1-c1ccc(Cl)cc1,-5.6
CCOC(=O)/C=C1\NC(C)(C)Cc2cc(OC)c(OC)cc21,-72.2
COc1ccc(NS(=O)(=O)c2cccc(NC(=O)c3cnccn3)c2)cc1Br,-5.3
Cc1nnc2c(Oc3ccccc3)nc3ccccc3n12,131.4*
CCc1ccc(/C=C/C(=O)c2cc(Br)ccc(=O)c2O)cc1,2.9
CCN1C=CC2=C(C#N)C(N)C(C#N)(C#N)C(c3ccccc3C(F)(F)F)C2C1 (stereo unspecified),371.4
Cc1cc(C)c(S(=O)(=O)NCC2CCC(C(=O)NCCCN3CCOCC3)CC2)c(C)c1 (stereo unspecified),3.7
CC(C)c1ccc2c(c1)C1Cc3ccccc3C1N2 (stereo unspecified),136.7
CN1/C(=C\C(=O)COC(=O)c2ccc(O)c(O)c2)C(C)(C)c2ccccc21,6.7
CCC(C)NS(=O)(=O)c1ccc(OCC(=O)NCc2cccnc2)cc1 (stereo unspecified),-5.7
NS(=O)(=O)c1ccc(CCNC(=O)C2CCN(S(=O)(=O)c3cnc[nH]3)CC2)cc1,4.5
CCC(CO)NC1=CC(=O)CCC1 (stereo unspecified),0.0
CCOc1cc(CNCCO)cc(Br)c1OCc1ccc(Cl)cc1Cl,8.3
CCOc1ccc(NC(=S)NCC(c2cccnc2)N2CCOCC2)cc1 (stereo unspecified),-6.7
Cc1ccc(N/C=C(/C#N)c2ccsc2)cc1C,7.1
Cc1ccc(CNC(=O)Cn2cccc2C(=O)c2ccccc2)cc1,5.4
CC(C)NC(=O)c1onc(CSc2cccc(Cl)c2)c1C(=O)O,-8.1
CCOc1ccccc1N1CCN(CC(=O)N(CC(C)C)c2c(N)n(CC(C)C)c(=O)[nH]c2=O)CC1,9.5
CCOC(=O)/C=c1\s/c(=C\c2ccc3cc(OC)ccc3c2)c(=O)n1CC(=O)NCc1ccc2c(c1)OCO2,335.3*
CC(C)(C)NC(=O)C(=O)NN=C1CCCCCCCCCCC1,-7.7
CCn1c(C)nc2cc(C(=O)NNC(=S)NC(=O)c3ccccc3)ccc21,6.7
COc1ccc(NC(=O)/C(Cl)=C(/Cl)S(=O)Cc2ccccc2Cl)cn1 (stereo unspecified),669.2*
SMILES,Insulin prom act
O=C(CSc1nc2ccccc2o1)N/N=C/c1ccccc1,3.3
CCC(=O)Nc1ccc(S(=O)(=O)Nc2ccc(Cl)nn2)cc1,7.1
CCN1/C(=C/c2ccc3cc(C)ccc3[n+]2C)Sc2ccc3sccc3c21,376.2*
COc1ccc(-c2cc(C(F)F)n3ncc(C(=O)N4CCc5ccccc5C4)c3n2)cc1,392.9*
CCOc1ccc(NC(=O)CCNS(=O)(=O)c2ccc3c(c2)c(=O)n(C)c(=O)n3C)cc1,-9.1
Cc1nccn1CC(=O)N/N=C/c1cccc(O)c1,-3.4
C#Cc1ccc(C(=O)Nc2ccc(N3CCC(C)CC3)c(C(N)=O)c2)cc1,-7.7
CCN1C/C(=C/c2cccc([N+](=O)[O-])c2)C(=O)/C(=C/c2cccc([N+](=O)[O-])c2)C1,-100.0
O=C(Cn1cccc1C(=O)c1ccccc1)NCc1cccc(Cl)c1,386.7*
Cc1ccc(NC(=O)CSCC(=O)Nc2ncc3c(n2)CC(c2ccco2)CC3=O)cc1 (stereo unspecified),2.7
Cc1ccc(C(=O)c2cn[nH]c2-c2ccccc2O)cc1,0.0
COc1ccc(/C=N/Nc2nonc2N)cc1OC,328.6
N#Cc1nc(-c2ccco2)oc1N1CCC(Cc2ccccc2)CC1,3.1
CCOC(=O)c1ccccc1NC(=O)C(C)Oc1ccccc1 (stereo unspecified),-6.5
Cc1cccc(-n2cnc3cc(C(=O)N4CCc5ccccc54)ccc32)c1,-8.6
Cc1cccc(-n2nnc3c(=O)n(CC(=O)Nc4cc(C)on4)cnc32)c1,0.0
CCn1c(NC(=O)c2ccc(C)cc2)c2ccccc2nc1=O,-9.1
Cc1ccc(/C=N/NC(=O)c2cc(C3CC3)nc3ccccc23)o1,6.9
Cc1ccnc(SCC(=O)N2CCc3ccccc3C2)n1,0.0
Cc1ccccc1N1CC(C(=O)O)CC1=O (stereo unspecified),-2.6
N#CC(C#N)=C(N)CSc1cccc[n+]1[O-],0.0
Cc1ccc(S(=O)(=O)N(C)C)cc1NC(=S)NC(=O)C12CC3CC(CC(C3)C1)C2,387.5*
COc1ccc(CCNC(=O)c2ccc3c(SCC(=O)O)c4c(nc3c2)CCCC4)cc1OC,-7.1
CCC(=O)Nc1nc(C)nc(C)c1C(C)=O,5.6
COc1ccc(CC(=O)n2nc(-c3ccccc3)nc2NCc2ccco2)cc1,641.7*
COCCn1c(SCC(=O)Nc2ccc(Cl)cn2)nnc1-c1ccncc1,-7.1
